Assay [1] is described as follows: S. cerevisiae growth inhibition in permissive medium (OD615), pilot counter-assay for S. cerevisiae lifespan shortening project, permissive growth control (AID 705;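 active = growth inhibition above 25% in both replicates, a cutoff set 3 SD above the mean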). Conditions: OD615, 24 h, at 10 µM, active compounds read high. The gist of the method:
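System – S. cerevisiae with engineered DeaD lifespan system · Buffer or medium – SC raffinose/galactose permissive medium · Schedule – cells pre-grown 4 h, then 24 h compound exposure, 30 °C humidified · Technique – culture turbidity as optical density at 615 nm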

Assay [2] can be described thus: S. cerevisiae growth inhibition in restrictive medium, OD615, pilot screen, restrictive growth control, yeast lifespan reduction project (AID 706;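 active = growth inhibition above a set limit, 3 SD over mean compound inhibition, in both replicates, cut at about 43% in these data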;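 note: modified DeaD lifespan yeast strain shifted to restrictive glucose medium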). The settings on record: OD615, 48 h, at 10 µM, active compounds read high. The gist of the method: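 Material: engineered S. cerevisiae DeaD strain / Medium: glucose-based CSMM-D restrictive medium / Compound: single dose of 10 µM compound final, 0.25% DMSO / Timing: 4 h pre-incubation, 48 h exposure at 30 °C / Technique: OD615 absorbance reading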

Assay [3] in a line: doxorubicin toxicity protection in MRP-1 cells – H69AR cells, CellTiter-Glo, duplicate, MRP-1 activator project, pilot screen (AID 807;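 active = viability increase at or above a cutoff of the median across tested compounds plus 3 SD, cut at about 8.5% in these data, passing the limit was not always enough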;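 note: compound pretreatment 18-22 h then 72 h combined with doxorubicin; 0% = doxorubicin alone and 100% = vehicle without doxorubicin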). Conditions: H69AR viability with doxorubicin, CellTiter-Glo luminescence; at 10 µM; active compounds read high.
The nature of assay [4]: viability of HCT116 without oncogenic beta-catenin – human colon tumor cells, pilot screen (AID 823).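 Note: 0% = wells killed by 20 µM Hyamine and 100% = untreated DMSO cell wells.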 The settings on record: HCT116 beta-catenin knockout viability, CellTiter-Glo, 60 h; at 10 µM; active compounds read low. For orientation: In ATP-based viability assays light output follows the ATP content of the culture.
Assay [5] is described as follows: viability of PTEN-null HCT116 cells – cell-based, HCT116 clonal line, CellTiter-Glo, pilot screen (AID 824;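 active = viability at or below 27.92% in each of two runs, the all-compound median minus 4 SD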;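 note: 0% = 20 µM Hyamine control and 100% = vehicle cell control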). Conditions: HCT116 PTEN-deleted viability, 60 h, at 10 µM, active compounds read low.
Assay [6] in a line: RAM pathway blockade in budding yeast – dse1pr::URA3 reporter, 5-FOA selection, pilot screen (AID 869;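 active = inhibition over a set limit, the all-compound mean plus 3 SD, in both replicate runs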;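 note: 0% = DMSO wells with no growth and 100% = 10 µM 1-NA-PP1 with full growth; RAM network block rescues cells from 5-FOA so hits raise OD615 growth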). Conditions: S. cerevisiae dse1pr::URA3 5-FOA growth, OD615, 2 d; at 10 µM; active compounds read high; strain carries analog-sensitive mutant Cbk1 kinase.
The nature of assay [7]: RAM signaling pathway blockade in yeast – S. cerevisiae, Pdr1DBD-CYC8 efflux-inhibited sensitized strain, primary screen (AID 1298;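 active = RAM network inhibition above 8.4% in each of two replicates, 3 SD over the compound average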;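 note: 0% = DMSO untreated cells without growth and 100% = 10 µM 1-NA-PP1 full growth; higher means more yeast growth rescued from 5-FOA killing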). Conditions: S. cerevisiae cbk1-as DSE1-URA3 strain, 5-FOA growth OD615, 2 d; at 50 µM; active compounds read high.

Each structure is given as a SMILES string. A number with no mark means an inactive call. Records with an inconclusive call do not appear. The source made the active and inactive calls.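 Rule for the calls, unless noted: active = cell viability at or below a set limit in both duplicate runs, the limit being the all-compound median minus 4 SD (cut at about 23% in these data, passing the limit was not always enough); inconclusive = no clear call, values can overlap the other calls; inactive = the rest.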

For `COc1ccc(C2C(C#N)=C(N)N3C(=C2C#N)Sc2ccccc23)cc1` (stereo unspecified), the growth inhibition in assay [1] was -1.28%; in assay [2] it was -4.12%. Also, the viability increase in assay [3] was -0.06%. In addition, the viability is 98.9% in assay [4] and 102% in assay [5]. In addition, the inhibition in assay [6] is 1.09%. In addition, the RAM network inhibition in assay [7] was 8.82%.

On to `CCOC(=O)c1ccc(N2C(=O)CC(SCC(N)C(=O)OCC)C2=O)cc1` (stereo unspecified), for which the growth inhibition was -4.09% in assay [1] and -7.37% in assay [2]. For the same compound, the viability increase in assay [3] was -2.49%. For the same compound, the figures for the viability in assay [4] and in assay [5] were 102% and 85.6%, respectively. Also, the inhibition in assay [6] is 1.47%. The RAM network inhibition in assay [7] was 3.7%.

Regarding `CCCc1[nH]nc2c1C(C1CCCCC1)C(C#N)=C(N)O2` (stereo unspecified), the results for the growth inhibition in assay [1] and in assay [2] were -4.03% and -0.785%, respectively. Besides, the viability increase in assay [3] was -6.54%. Moreover, the viability in assay [4] is 12.5% (active); in assay [5], 21.4% (active). Further, the inhibition in assay [6] is 2.06%. In addition, in assay [7], the RAM network inhibition is 1.58%.

Take `CCSc1nnc(Cc2cc(=O)[nH]c(=O)[nH]2)n1-c1ccc(Cl)cc1`: the growth inhibition in assay [1] was -15.2%; in assay [2], -10%. Besides, the viability increase in assay [3] was -0.84%. Further, the viability in assay [4] is 104%; in assay [5] it was 102%. In addition, the inhibition in assay [6] is 1.5%. In addition, in assay [7], the RAM network inhibition is -0.99%.

In the case of `CCNc1nc(C)nc2c1oc1ccccc12`, the growth inhibition is -8.28% in assay [1] and -30.6% in assay [2]. Further, the viability increase in assay [3] is 0.92%. Further, the viability was 101% in assay [4] and 89.5% in assay [5]. Also, in assay [6], the inhibition was 1.81%. In assay [7], the RAM network inhibition is 3.64%.

Turning to `Cn1cccc1Cc1nnc(SCC(=O)NCc2ccccc2Cl)n1-c1ccc(F)cc1`, the growth inhibition in assay [1] was -7.31%; in assay [2], 9.87%. Besides, in assay [3], the viability increase is -5%. The viability in assay [4] is 87%; in assay [5], 86.5%. The inhibition in assay [6] was 1.92%. Also, in assay [7], the RAM network inhibition was 8.74%.

Take `Cc1c2cnn(-c3ccccc3)c(=O)c2c(C)n1CCCC(=O)N1CCN(C)CC1`: the figures for the growth inhibition in assay [1] and in assay [2] were -6.96% and -7.72%, respectively. Moreover, the viability increase in assay [3] is -1.33%. Also, the viability in assay [4] was 104%; in assay [5], 96.2%. Further, in assay [6], the inhibition was 1.86%. Besides, the RAM network inhibition in assay [7] was 3.19%.

Turning to `O=c1[nH]c2ccccc2n1Cc1ccc(F)cc1`, the growth inhibition was -5.88% in assay [1] and -4.46% in assay [2]. Besides, the viability increase in assay [3] was 1.93%. Moreover, the viability is 96.6% in assay [4] and 92.4% in assay [5]. Moreover, the inhibition in assay [6] is 1.71%. Also, the RAM network inhibition in assay [7] was -0.05%.

`CCS(=O)(=O)Nc1cc(-c2nc3cccnc3s2)ccc1C`: the growth inhibition was -6.48% in assay [1] and 12.5% in assay [2]. In addition, the viability increase in assay [3] is -3.94%. Besides, the results for the viability in assay [4] and in assay [5] were 100% and 82.8%, respectively. The inhibition in assay [6] is 1.89%. In assay [7], the RAM network inhibition is 5.32%.

For the compound `Cc1ccccc1NCN1C(=O)C2C3C=CC(C3)C2C1=O` (stereo unspecified), the results for the growth inhibition in assay [1] and in assay [2] were -11.2% and -18.2%, respectively. Also, the viability increase in assay [3] is -2.43%. Moreover, the values for the viability in assay [4] and in assay [5] were 86% and 96.2%, respectively. Also, the inhibition in assay [6] was 3.66%. Moreover, the RAM network inhibition in assay [7] was 0.48%.

Consider `COc1cccc(C2=NOC(C(=O)N3CCN(C(=O)c4ccco4)CC3)C2)c1` (stereo unspecified), for which the growth inhibition in assay [1] was 5%; in assay [2], -4.4%. In addition, the viability increase in assay [3] is -2.95%. Besides, the viability is 95.6% in assay [4] and 95.2% in assay [5]. For the same compound, the inhibition in assay [6] was -0.3%. Moreover, the RAM network inhibition in assay [7] is 0.01%.

Take `CCN1CCN(CCNC(=O)C2CCN(Cc3nc(-c4ccc(Cl)cc4)oc3C)CC2)CC1`: the growth inhibition was -6.21% in assay [1] and -7.59% in assay [2]. Further, in assay [3], the viability increase was -3.29%. The viability in assay [4] is 62.3%; in assay [5], 70.1%. For the same compound, the inhibition in assay [6] is 1.29%. Besides, the RAM network inhibition in assay [7] was 3.67%.

Regarding `CC(=O)NCCn1c(C)cc2ccccc21`, the growth inhibition in assay [1] was 2.67%; in assay [2], -0.185%. Also, the viability increase in assay [3] is -0.52%. Besides, the viability in assay [4] was 95.3%; in assay [5] it was 105%. In assay [6], the inhibition is 0.97%. Moreover, in assay [7], the RAM network inhibition is 0.86%.

As to `COc1cc2[nH]c(=O)n(CCC(=O)NC3CCN(Cc4ccccc4)CC3)c(=O)c2cc1OC`, the growth inhibition in assay [1] was -0.585%; in assay [2], -8.45%. Besides, the viability increase in assay [3] is -1.84%. For the same compound, the viability is 101% in assay [4] and 94.3% in assay [5]. In addition, the inhibition in assay [6] is 2.09%. Also, in assay [7], the RAM network inhibition was -0.53%.

In the case of `Cc1nn(Cc2nc(-c3cccs3)no2)c(C)c1Br`, the growth inhibition in assay [1] is 0.735%; in assay [2], 12%. In addition, the viability increase in assay [3] is -1.13%. Also, the figures for the viability in assay [4] and in assay [5] were 103% and 101%, respectively. Also, the inhibition in assay [6] is 1.93%. Also, the RAM network inhibition in assay [7] was 3.61%.

In the case of `CC(=O)c1ccc(NC(=O)CSc2nnc(Cn3c(=O)sc4ccccc43)n2C)cc1`, the growth inhibition in assay [1] is -0.18%; in assay [2], 14.4%. For the same compound, the viability increase in assay [3] was -1.49%. The values for the viability in assay [4] and in assay [5] were 100% and 101%, respectively. In assay [6], the inhibition was 0.83%. The RAM network inhibition in assay [7] is 3.42%.

Turning to `CCc1c(C)sc(NC(=O)c2cccs2)c1C(=O)OC(C)C`, the growth inhibition was -3.37% in assay [1] and 5.3% in assay [2]. Moreover, the viability increase in assay [3] is 4.48%. Besides, the viability is 77.5% in assay [4] and 79.1% in assay [5]. Besides, in assay [6], the inhibition was 1.9%. Moreover, in assay [7], the RAM network inhibition is 5.72%.

With `COc1cc(NC(=O)C2CCCN2C(=O)C2CCC(C)CC2)cc(OC)c1OC` (stereo unspecified), the growth inhibition in assay [1] is -6.57%; in assay [2], -3.52%. Further, the viability increase in assay [3] was -1.44%. Besides, the viability in assay [4] is 96.3%; in assay [5], 93.2%. In addition, the inhibition in assay [6] is 2.65%. The RAM network inhibition in assay [7] is 1.46%.

The term viability denotes a read-out of living cells in per cent, often relative to untreated cells. In general, inhibition refers to the change of the read-out against control, counted positive when it falls.

These data come from PubChem BioAssay.
